TNAP act hi DEA: activators of human TNAP at high phosphate acceptor concentration. P05186. purified TNAP, CDP-star luminescence, 1 M DEA, 30 min; stronger effect = higher value; 0 = EDTA background, 1 = DMSO-only activity. activation factor at 20 µM. 200,000 tested, under 10 active. AID 1136;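 active = activation factor at least 2 at 20 µM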
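Assay system: human TNAP; Input: enzyme diluted 1/800 final; Reagent: CDP-star luminogenic substrate at 100 µM final; Timing: 30 min, room temperature; Signal: luminescence; Evaluation: TNAP activation factor scaled between EDTA and DMSO control wells.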
Ins promoter up: MIN6 insulin promoter up-regulation. MIN6 insulin promoter-GFP reporter, high-content imaging; stronger effect = higher value. z-score at 5 µM. 0.3% of 190,000 active. AID 1625;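 active = z-score above 3 at 5 µM with at least 500 cells counted in the well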
p47phox inh: inhibitors of human p47phox binding. P14598. p47phox/p22phox peptide binding, fluorescence polarization, 2 h. inhibition, % at 24.7 µM. 0.53% of 220,000 active. AID 1274;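 active = inhibition above about 30%, limit read from the data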;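 note: 0% = p47phox with labelled peptide and 100% = labelled peptide alone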
Target sequence (P14598 whole entry, looked up): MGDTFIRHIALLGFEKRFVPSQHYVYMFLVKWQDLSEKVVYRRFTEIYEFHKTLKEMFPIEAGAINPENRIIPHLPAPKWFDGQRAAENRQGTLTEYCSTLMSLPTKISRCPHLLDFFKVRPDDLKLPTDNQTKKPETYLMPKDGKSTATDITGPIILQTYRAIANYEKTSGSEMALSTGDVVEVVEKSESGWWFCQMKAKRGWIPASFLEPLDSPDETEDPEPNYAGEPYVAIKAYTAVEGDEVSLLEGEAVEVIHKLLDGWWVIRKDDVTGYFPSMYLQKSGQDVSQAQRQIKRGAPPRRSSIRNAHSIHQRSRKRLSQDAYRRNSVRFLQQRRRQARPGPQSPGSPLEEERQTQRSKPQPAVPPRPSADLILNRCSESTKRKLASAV
TNAP inh hiacc: blocks human TNAP under high phosphate acceptor concentration | P05186 | purified TNAP, CDP-star luminescence, 1 M DEA | inhibition, % at 20 µM | 0.03% of 200,000 active | AID 1135;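 active = over 50% inhibition of tissue-nonspecific alkaline phosphatase at 20 µM in the single-dose screen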;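 note: plate controls were DMSO wells for no effect and EDTA-quenched wells as full inhibition for full effect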
Autophagy mod: alters autophagy in cells; MEF GFP-LC3 puncta imaging; test concentration mostly 10 µM; calls only at 10 µM (by protocol); 0.98% of 190,000 active; AID 463193;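 active = percentage of spot-positive cells more than 3 SD above its plate mean, without a fluorescence outlier flag or 80% toxicity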;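 note: spot-positive cell cutoff set from DMSO-treated cells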
TNAP inh noacc: blocks human TNAP activity with no phosphate acceptor present. P05186. purified TNAP, CDP-star luminescence, 30 min. inhibition, % at 20 µM. 0.26% of 200,000 active. AID 1012;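 active = tissue-nonspecific alkaline phosphatase inhibition above about 50% at 20 µM in the single-dose screen, limit read from the data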;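 note: 0% = DMSO negative control and 100% = EDTA positive control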
* marks the source's active call; other numbers are inactive results; i = inactive; · = no result given; + = active, no number. A selection: hits, their analogues and other compounds. The true share with any hit is near 1.8%.

SMILES	TNAP act hi DEA	Ins promoter up	p47phox inh	TNAP inh hiacc	Autophagy mod	TNAP inh noacc
Cc1ccc(S(=O)(=O)n2nc(C)cc2C)cc1	1	-0.91	43*	2	i	-5
N#C/C(=C\c1ccc(O)c(O)c1)C(=O)NCCCc1ccccc1	0.7	·	-7	34	i	79*
O=c1[nH]cc([N+](=O)[O-])cc1Br	1	0.38	-3	5	+	-19
O=C(Oc1cc(Cl)ccc1Cl)c1ccc(N2CCOCC2)c([N+](=O)[O-])c1	0.9	-0.13	-17	6	i	-7
O=S(=O)(Cc1c(F)cccc1Cl)c1ncn[nH]1	1	-0.07	-18	1	i	2
CSc1ncc(Cl)c(C(=O)Nc2sc3c(c2C(=O)NCc2ccco2)CCCC3)n1	1	0.09	-13	4	+	-6
COCCn1c(SCC(=O)c2ccc(F)cc2)nnc1C(C)C	1	0.23	-1	-3	+	-9
COc1cc(/C=C2\SC(c3ccccc3)=NC2=O)cc(Cl)c1O	0.8	-0.2	-26	25	i	52*
C=C(C)C1CC=C(C)/C(=N/NC(=O)c2cccc([N+](=O)[O-])c2)C1 (stereo unspecified)	1	0.28	4	-4	i	-6
COc1ccccc1NC(=O)CSc1nnc(C2CCCCC2)n1-c1ccccc1	·	-0.13	-12	·	·	·
Oc1ccc2n[nH]nc2c1	1	0.06	1	-4	i	8
Oc1cc2c(cc1O)[C@@H](c1ccccc1)CNCC2	0.9	·	0	13	i	66*
CCOc1ccc(N2CC(C(=O)NC3=NCCS3)CC2=O)cc1 (stereo unspecified)	1.1	0.37	-9	-6	i	-11
CCSc1nc(-c2ccc(OC)cc2)cc(-c2ccccc2)c1C#N	1.1	-0.85	-7	-8	i	-13
CCOc1ccccc1NC(=O)N1C2CCCC1CC(NC(=O)C1CC1)C2 (stereo unspecified)	1	0.05	-16	-3	+	-11
O=C(COC(=O)c1cnccn1)NCc1ccc2c(c1)OCO2	1.1	-0.55	-2	-6	i	-5
Cc1ccccc1C(=O)c1cccn1CC(=O)NCCC1=CCCCC1	1	0.16	-9	0	i	-4
Cc1ccccc1OCC(O)CN1CCN(CCN2C(=O)c3cccc4cccc(c34)C2=O)CC1 (stereo unspecified)	0.9	-0.53	8	8	i	10
O=C1c2ccc3c4c(ccc(c24)C(=O)N1CCCCO)C(=O)N(CCCCO)C3=O	1	-4.9	62*	-3	i	-10
COc1ccc(NS(=O)(=O)c2cc([N+](=O)[O-])ccc2N/N=C\c2c(C)[nH]c3ccccc23)cc1	0.7	·	-20	32	+	14
CCCOc1ccc(-c2nn(-c3ccccc3)cc2/C=C2\SC(=S)N(C3CCS(=O)(=O)C3)C2=O)cc1 (stereo unspecified)	0.9	4.8*	-49	13	i	7
O=C(Nc1cccc(-c2nc3ncccc3o2)c1)c1sc2ccccc2c1Cl	1	·	67*	3	i	-1
Cc1ccccc1CC1(CO)CCCN(C(=O)c2ccc3ncccc3c2)C1 (stereo unspecified)	1	-0.48	-7	-1	i	-4
O=[N+]([O-])c1ccc(N/N=C/c2c[nH]c3ccccc23)cc1	0.7	·	-88	25	+	9
Cc1cc([N+](=O)[O-])nn1Cc1ccc(C(=O)N/N=C/c2ccc(N(C)C)cc2)cc1	·	-0.51	-5	·	·	·
SMILES	TNAP act hi DEA	Ins promoter up	p47phox inh	TNAP inh hiacc	Autophagy mod	TNAP inh noacc
CCOC(=O)/C(C#N)=C(C)/C=C1\Sc2ccccc2N1CC	0.9	1.9	-11	13	i	6
c1ccc(CN2CCN(c3nc(N4CCOCC4)c4ccccc4n3)CC2)cc1	·	·	·	·	+	·
COc1ccc(-c2csc(/C(C#N)=C/Nc3ccc4c(c3)OCCO4)n2)cc1	1	-0.53	-153	-2	i	-11
Cc1ccc(OCc2nnc(SCC(=O)NCc3ccco3)n2C)cc1	1.1	0.02	-9	-6	i	-9
O=C(CC1(O)C(=O)N(Cc2cccc3ccccc23)c2ccccc21)c1cccnc1 (stereo unspecified)	1	·	-6	0	+	-5
COc1ccc(CCNC(=O)Cn2nc(C(=O)O)c3ccccc3c2=O)cc1OC	1	0.01	-1	-2	i	0
CCN(C(=O)CSc1nnc(Nc2ccccc2)s1)C1CCS(=O)(=O)C1 (stereo unspecified)	1	-0.16	4	4	+	0
COc1ccc(NC(=O)CSc2nnc(-c3cccs3)n2C)cc1OC	1	3.5*	-11	5	i	-3
FC(F)(F)c1cc(-c2cccs2)n[nH]1	1	·	1	-5	i	71*
O=C(CCCCCn1c(=S)[nH]c2ccc(N3CCOCC3)cc2c1=O)NCc1cccc(Cl)c1	1	·	16	-3	i	-15
O=C(NCCc1ccc(F)cc1)c1cc(-c2ccncc2)nc2ccccc12	·	-0.25	-13	·	·	·
CC(C)n1c(O)c(N=Nc2ccc(Cl)nn2)c2ccccc21	0.9	0.59	-24	6	+	7
COCCN1CN(S(=O)(=O)c2ccccc2)c2nc3ccccc3nc21	1	3.1*	-16	-1	i	-6
CCCOc1ccc(C2C(C(=O)/C=C/c3ccco3)=C(O)C(=O)N2CCN2CCOCC2)cc1OC (stereo unspecified)	0.9	·	-24	10	i	5
O=C(CSc1ccc2ccccc2c1)NCCc1ccc(O)c(O)c1	1	-3.3	-3	-2	i	54*
CCOC(=O)CNC(=O)c1cn(CC)c(=O)c2cc(OC)c(OC)cc12	1	1.1	-7	-2	i	-5
CCN(CCCNC(=O)COc1cc(=O)n(CC)c2ccccc12)Cc1ccccc1	1	0.13	0	3	+	-5
Nc1nc(COc2ccc3ccccc3c2)cs1	0.9	0.37	-4	6	i	2
COc1ccc(N/C(N)=N/c2nc(CSc3ccc(Cl)cc3)cc(=O)[nH]2)cc1	1.1	·	-8	-10	i	-21
CC(C)Oc1cccc(C(=O)C2CCCN(C(=O)CCn3cnnn3)C2)c1 (stereo unspecified)	1	0.44	-3	-4	i	-8
COc1cc(Cn2c(-c3nonc3N)nc3ccccc32)ccc1C	1	-0.99	-10	-2	+	-12
COc1ccc(OC)c(NC(=O)c2sc3nc(Cc4ccccc4)cc(C(F)(F)F)c3c2N)c1	1	1.2	-34	-3	+	-7
CC(=O)/C(=N\Nc1ccccc1)Sc1nncn1C	1	0.4	-17	-3	i	-10
